# What was measured:
# Plasmodium falciparum [1] = assay: Antimalarial activity against Plasmodium falciparum K1; format: functional; conditions: Plasmodium falciparum, K1; read-out: ED50 (the source's name)
# Procedure, shortened: (§1)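 Asynchronous culture in type A+ erythrocytes at 0.5% parasitemia and 0.5% hematocrit, grown in RPMI-1640 with 20% heat-inactivated human A+ plasma. Compound was serially diluted from a top final 5 µM, with DMSO vehicle as 100% growth. Plates ran 48 h at 37 °C under 5% CO2/5% O2/90% N2, then [3H]-hypoxanthine (0.3 µCi) for 24 h. Filter-harvested counts were corrected for the uninfected-RBC background. ED50 by linear regression; duplicates averaged.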
# Plasmodium falciparum [2] = assay: Inhibition of Plasmodium falciparum protein farnesyltransferase at 0.5 nM by scintillation proximity assay
# Plasmodium falciparum [3] = assay: Inhibition of Plasmodium falciparum protein farnesyltransferase at 50 nM by scintillation proximity assay
# Plasmodium falciparum [4] = assay: Antimalarial activity against Plasmodium falciparum 3D7; format: functional; conditions: Plasmodium falciparum, 3D7; read-out: ED50 (the source's name); procedure, shortened: as §1
# Plasmodium falciparum [5] = assay: Inhibition of Plasmodium falciparum protein farnesyltransferase at 5 nM by scintillation proximity assay
EC50 (Plasmodium falciparum [1]),inhibition (Plasmodium falciparum [2]),inhibition (Plasmodium falciparum [3]),EC50 (Plasmodium falciparum [4]),inhibition (Plasmodium falciparum [5]),SMILES
0.19 µM,14%,98%,0.17 µM,79%,COC(=O)N1CCC(CN(C2Cc3cc(C#N)ccc3N(Cc3cncn3C)C2)S(=O)(=O)c2ccc(OC)cc2)CC1 (stereo not given)
0.075 µM,91%,91%,0.065 µM,47%,Cn1cncc1CN1CC(N(CC2CCN(C(=O)OCC(F)(F)F)CC2)S(=O)(=O)c2ccccn2)Cc2cc(C#N)ccc21 (stereo not given)
0.055 µM,54%,96%,0.07 µM,90%,Cn1cnc(S(=O)(=O)N(Cc2ccc(C#N)cc2)C2Cc3cc(C#N)ccc3N(Cc3cncn3C)C2)c1 (stereo not given)
2.6 µM,14%,46%,4 µM,7%,CC(C)NC(=O)c1ccc2c(c1)CC(N(CC(=O)NC(C)(C)C)S(=O)(=O)c1cn(C)cn1)CN2Cc1cncn1C (stereo not given)
0.16 µM,20%,98%,0.14 µM,84%,COC(=O)N1CCC(CN(C2Cc3cc(C#N)ccc3N(Cc3cncn3C)C2)S(=O)(=O)c2cccc3nsnc23)CC1 (stereo not given)
0.055 µM,94%,98%,0.075 µM,56%,CCS(=O)(=O)N1CCC(CN(C2Cc3cc(C#N)ccc3N(Cc3cncn3C)C2)S(=O)(=O)c2ccccn2)CC1 (stereo not given)
2.4 µM,0%,58%,1.6 µM,19%,COC(=O)N1CCC(CN(C2Cc3cc(C#N)ccc3N(Cc3cncn3C)C2)S(=O)(=O)N(C)C)CC1 (stereo not given)
0.45 µM,32%,98%,0.27 µM,84%,Cn1cnc(CN2CC(N(Cc3ccc(S(C)(=O)=O)cc3)S(=O)(=O)c3cn(C)cn3)Cc3cc(-c4ccccc4)ccc32)c1 (stereo not given)
0.36 µM,21%,97%,0.38 µM,89%,C=C(Br)CN(C1Cc2cc(-c3ccccc3)ccc2N(Cc2cncn2C)C1)S(=O)(=O)c1cn(C)cn1 (stereo not given)
0.07 µM,24%,97%,0.055 µM,80%,COC(=O)N1CCC(CN(C2Cc3cc(C#N)ccc3N(Cc3cncn3C)C2)S(=O)(=O)c2ccccc2Cl)CC1 (stereo not given)
0.965 µM,17%,96%,0.144 µM,93%,Cc1noc(C)c1CN(C1Cc2cc(C#N)ccc2N(Cc2cncn2C)C1)S(=O)(=O)c1ccccn1 (stereo not given)
0.35 µM,0%,32%,0.45 µM,0%,CC(C)OC(=O)N1CCC(CN(C2Cc3cc(-c4ccccc4)ccc3N(Cc3cn(C)cn3)C2)S(=O)(=O)c2cn(C)cn2)CC1 (stereo not given)
0.35 µM,37%,99%,0.375 µM,87%,COC(=O)CN(C1Cc2cc(-c3ccccc3)ccc2N(Cc2cn(C)cn2)C1)S(=O)(=O)c1cn(C)cn1 (stereo not given)
0.8 µM,24%,97%,1 µM,81%,Cn1cncc1CN1CC(N(Cc2cccc(C(=O)O)n2)S(=O)(=O)c2ccccn2)Cc2cc(C#N)ccc21 (stereo not given)
0.6 µM,37%,99%,0.21 µM,91%,Cn1cnc(S(=O)(=O)N(Cc2ccc3cccnc3c2)C2Cc3cc(C#N)ccc3N(Cc3cncn3C)C2)c1 (stereo not given)
3.05 µM,11%,41%,1.2 µM,16%,CCCS(=O)(=O)N(Cc1ccccc1F)C1Cc2cc(C#N)ccc2N(Cc2cncn2C)C1 (stereo not given)
> 5 µM,0%,34%,2.6 µM,9%,CN(C)CCCN(C1Cc2cc(C#N)ccc2N(Cc2cncn2C)C1)S(=O)(=O)c1cn(C)cn1 (stereo not given)
> 5 µM,0%,15%,> 5 µM,0%,COC(=O)N1CCC(CN(C2Cc3cc(C#N)ccc3N(Cc3cncn3C)C2)S(=O)(=O)CS(C)(=O)=O)CC1 (stereo not given)
0.14 µM,25%,99%,0.062 µM,86%,COC(=O)N1CCC(CN(C2Cc3cc(C#N)ccc3N(Cc3cncn3C)C2)S(=O)(=O)c2cc(C)cs2)CC1 (stereo not given)
0.01 µM,82%,100%,0.006 µM,99%,Cn1cnc(S(=O)(=O)N(Cc2ccc(S(C)(=O)=O)cc2)C2Cc3cc(C#N)ccc3N(Cc3cncn3C)C2)c1 (stereo not given)
> 5 µM,6%,65%,2.7 µM,11%,Cn1cncc1CN1CC(N(CCN)S(=O)(=O)c2ccccn2)Cc2cc(C#N)ccc21 (stereo not given)

EC50 (Plasmodium falciparum [1]),inhibition (Plasmodium falciparum [2]),inhibition (Plasmodium falciparum [3]),EC50 (Plasmodium falciparum [4]),inhibition (Plasmodium falciparum [5]),SMILES
4.6 µM,5%,60%,> 5 µM,5%,Cn1cnc(S(=O)(=O)N(CCCN)C2Cc3cc(C#N)ccc3N(Cc3cncn3C)C2)c1 (stereo not given)
> 5 µM,0%,51%,0.6 µM,7%,Cn1cncc1CN1CC(N(Cc2ccccc2F)S(C)(=O)=O)Cc2cc(C#N)ccc21 (stereo not given)
0.45 µM,23%,92%,0.32 µM,70%,Cc1c(S(=O)(=O)N(Cc2ccc(S(C)(=O)=O)cc2)C2Cc3cc(C#N)ccc3N(Cc3cncn3C)C2)ncn1C (stereo not given)
0.4 µM,14%,90%,0.51 µM,47%,COC(=O)NCCN(C1Cc2cc(C#N)ccc2N(Cc2cncn2C)C1)S(=O)(=O)c1ccccn1 (stereo not given)
3.5 µM,10%,97%,2.1 µM,78%,Cn1cncc1CN1CC(N(Cc2ccc(S(C)(=O)=O)cc2)S(=O)(=O)c2ccc3c(c2)OCCCO3)Cc2cc(C#N)ccc21 (stereo not given)
1.8 µM,0%,46%,2.9 µM,0%,Cc1ccccc1CN(C1Cc2cc(-c3ccccc3)ccc2N(Cc2cn(C)cn2)C1)S(=O)(=O)c1cn(C)cn1 (stereo not given)
0.28 µM,67%,96%,0.275 µM,7%,Cn1cncc1CN1CC(N(CC2CCN(S(=O)(=O)c3ccccc3)CC2)S(=O)(=O)c2ccccn2)Cc2cc(C#N)ccc21 (stereo not given)
0.405 µM,49%,96%,0.21 µM,84%,Cn1cncc1CN1CC(N(Cc2ccc(S(C)(=O)=O)cc2)S(=O)(=O)c2ccccn2)Cc2cc(C#N)ccc21 (stereo not given)
> 5 µM,14%,80%,3.5 µM,31%,Cn1cnc(S(=O)(=O)NC2Cc3cc(-c4ccccc4)ccc3N(Cc3cncn3C)C2)c1 (stereo not given)
2.5 µM,11%,91%,0.43 µM,50%,Cn1cncc1CN1CC(N(Cc2ccc(F)cc2)S(=O)(=O)c2ccccn2)Cc2cc(C#N)ccc21 (stereo not given)
0.016 µM,43%,100%,0.016 µM,98%,Cn1cnc(S(=O)(=O)N(CCc2ccccc2F)C2Cc3cc(C#N)ccc3N(Cc3cncn3C)C2)c1 (stereo not given)
0.2 µM,0%,90%,0.35 µM,51%,Cc1cc(=O)n(CCCCN(C2Cc3cc(C#N)ccc3N(Cc3cncn3C)C2)S(=O)(=O)c2ccccn2)c(=O)n1C (stereo not given)
0.7 µM,29%,99%,0.4 µM,91%,Cn1cnc(CN2CC(N(CCS(C)(=O)=O)S(=O)(=O)c3cn(C)cn3)Cc3cc(-c4ccccc4)ccc32)c1 (stereo not given)
0.0016 µM,72%,99%,0.003 µM,99%,COC(=O)N1CCC(CN(C2Cc3cc(C#N)ccc3N(Cc3cncn3C)C2)S(=O)(=O)c2cncn2C)CC1 (stereo not given)
3 µM,0%,91%,0.65 µM,38%,Cn1cncc1CN1CC(N(Cc2ccccc2C(F)(F)F)S(=O)(=O)c2ccccn2)Cc2cc(C#N)ccc21 (stereo not given)
0.163 µM,46%,100%,0.62 µM,98%,COC(=O)c1ccnc(CN(C2Cc3cc(C#N)ccc3N(Cc3cncn3C)C2)S(=O)(=O)c2cn(C)cn2)c1 (stereo not given)
0.017 µM,61%,100%,0.019 µM,96%,COC(=O)NCCCN(C1Cc2cc(C#N)ccc2N(Cc2cncn2C)C1)S(=O)(=O)c1cn(C)cn1 (stereo not given)
0.4 µM,10%,98%,0.37 µM,79%,Cn1cncc1CN1CC(N(CCn2ccc3ccccc32)S(=O)(=O)c2ccccn2)Cc2cc(C#N)ccc21 (stereo not given)
3.75 µM,0%,90%,3 µM,58%,Cn1cnc(S(=O)(=O)N(Cc2cc3nsnc3cc2Cl)C2Cc3cc(C#N)ccc3N(Cc3cncn3C)C2)c1 (stereo not given)
3.5 µM,0%,88%,4.6 µM,46%,Cn1cnc(CN2CC(N(Cc3ccc(C(F)(F)F)o3)S(=O)(=O)c3cn(C)cn3)Cc3cc(-c4ccccc4)ccc32)c1 (stereo not given)

# Reference: ChEMBL document CHEMBL1148785, “Second generation tetrahydroquinoline-based protein farnesyltransferase inhibitors as antimalarials” (J Med Chem, 2007)
